# Laboratory results taken from PMC3799459 (Nucleic Acids Research, 2013).
# B1: DNA: biotinylated hemimethylated DNA duplex with 8 CpG, substrate of DNMT1 (Table 1) (nucleic acid)
# sense: GATCGCCGATGCGCGAATCGCGATCGATGCGAT
# antisense: ATCGCATCGATCGCGATTCGCGCATCGGCGATC
# modifications: biotin; hemimethylated CpG; printed: 5′-GATmCGCmCGATGmCGmCGAATmCGmCGATmCGATGmCGAT
# Columns and labels:
# [1] = molecular target: T1, DNMT1 (Homo sapiens, UniProt P26358); experiment: SAM-competition assay on DNMT1; format: biochemical; details: SAM 0.5-15 µM, DNA duplex 1.0 µM, inhibitor IC10 to IC80
# Procedure, shortened: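 DNMT1 Flashplate SPA in HEPES pH 7.2 buffer, 37°C, 2 h. [methyl-3H]SAM (0.6 TBq/mmol, isotopic dilution 1*:1) varied 0.5–15 µM at fixed 1.0 µM biotinylated DNA duplex. Test compound adjusted from IC10 to IC80 for each SAM level. IC50 at each SAM concentration from sigmoidal variable-slope fit; apparent kinetic constants per compound concentration by Michaelis–Menten fitting.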
# [2] = molecular target: T1, DNMT1; experiment: DNA-competition assay on DNMT1; format: biochemical; details: DNA duplex 0.05-1.0 µM, SAM 15 µM (1*:2), inhibitor IC10 to IC80
# Procedure, shortened: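 Streptavidin Flashplate SPA with DNMT1 in HEPES pH 7.2 reaction buffer (EDTA, KCl, BSA), 37°C for 2 h. Biotinylated DNA duplex varied 0.05–1.0 µM; [methyl-3H]SAM (0.6 TBq/mmol) fixed at 15 µM, isotopic dilution 1*:2. Test compound adjusted from IC10 to IC80 at each DNA level. IC50 per DNA concentration from sigmoidal variable-slope fit; apparent kinetic constants from Michaelis–Menten fits at each compound concentration.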
# [3] = molecular target: T1, DNMT1; experiment: DMSO tolerance of the DNMT1 Flashplate assay; format: biochemical
# [4] = molecular target: human DNMT3A (DNMT3A-C) (Homo sapiens, UniProt Q9Y6K1); experiment: DNMT3A Flashplate SPA inhibition assay; format: biochemical
# [5] = molecular target: M.SssI (Spiroplasma monobiae, UniProt P15840); experiment: M.SssI Flashplate SPA inhibition assay; format: biochemical, bacterial
# Procedure, shortened: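 Purchased M.SssI at 100 nM with 0.3 µM biotinylated non-methylated duplex and 1 µM SAM/[methyl-3H]SAM mix (3:1) in 1X NEBuffer 2; test compound ≤1% DMSO; 1 h at 37°C. Stopped in streptavidin Flashplate with 20 µM SAH, Tris-HCl pH 7.4; 1 h RT binding, Tween washes, scintillation cpm. %inhibition vs no-enzyme and no-compound controls; sigmoidal fit; two experiments in duplicate.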
# [6] = molecular target: T1, DNMT1; experiment: Km determination of DNMT1 substrates; format: biochemical; details: read-out: Km of DNA for DNMT1; DNA 0.05-1.0 µM, 15 µM SAM
# T1 sequence (P26358 whole entry): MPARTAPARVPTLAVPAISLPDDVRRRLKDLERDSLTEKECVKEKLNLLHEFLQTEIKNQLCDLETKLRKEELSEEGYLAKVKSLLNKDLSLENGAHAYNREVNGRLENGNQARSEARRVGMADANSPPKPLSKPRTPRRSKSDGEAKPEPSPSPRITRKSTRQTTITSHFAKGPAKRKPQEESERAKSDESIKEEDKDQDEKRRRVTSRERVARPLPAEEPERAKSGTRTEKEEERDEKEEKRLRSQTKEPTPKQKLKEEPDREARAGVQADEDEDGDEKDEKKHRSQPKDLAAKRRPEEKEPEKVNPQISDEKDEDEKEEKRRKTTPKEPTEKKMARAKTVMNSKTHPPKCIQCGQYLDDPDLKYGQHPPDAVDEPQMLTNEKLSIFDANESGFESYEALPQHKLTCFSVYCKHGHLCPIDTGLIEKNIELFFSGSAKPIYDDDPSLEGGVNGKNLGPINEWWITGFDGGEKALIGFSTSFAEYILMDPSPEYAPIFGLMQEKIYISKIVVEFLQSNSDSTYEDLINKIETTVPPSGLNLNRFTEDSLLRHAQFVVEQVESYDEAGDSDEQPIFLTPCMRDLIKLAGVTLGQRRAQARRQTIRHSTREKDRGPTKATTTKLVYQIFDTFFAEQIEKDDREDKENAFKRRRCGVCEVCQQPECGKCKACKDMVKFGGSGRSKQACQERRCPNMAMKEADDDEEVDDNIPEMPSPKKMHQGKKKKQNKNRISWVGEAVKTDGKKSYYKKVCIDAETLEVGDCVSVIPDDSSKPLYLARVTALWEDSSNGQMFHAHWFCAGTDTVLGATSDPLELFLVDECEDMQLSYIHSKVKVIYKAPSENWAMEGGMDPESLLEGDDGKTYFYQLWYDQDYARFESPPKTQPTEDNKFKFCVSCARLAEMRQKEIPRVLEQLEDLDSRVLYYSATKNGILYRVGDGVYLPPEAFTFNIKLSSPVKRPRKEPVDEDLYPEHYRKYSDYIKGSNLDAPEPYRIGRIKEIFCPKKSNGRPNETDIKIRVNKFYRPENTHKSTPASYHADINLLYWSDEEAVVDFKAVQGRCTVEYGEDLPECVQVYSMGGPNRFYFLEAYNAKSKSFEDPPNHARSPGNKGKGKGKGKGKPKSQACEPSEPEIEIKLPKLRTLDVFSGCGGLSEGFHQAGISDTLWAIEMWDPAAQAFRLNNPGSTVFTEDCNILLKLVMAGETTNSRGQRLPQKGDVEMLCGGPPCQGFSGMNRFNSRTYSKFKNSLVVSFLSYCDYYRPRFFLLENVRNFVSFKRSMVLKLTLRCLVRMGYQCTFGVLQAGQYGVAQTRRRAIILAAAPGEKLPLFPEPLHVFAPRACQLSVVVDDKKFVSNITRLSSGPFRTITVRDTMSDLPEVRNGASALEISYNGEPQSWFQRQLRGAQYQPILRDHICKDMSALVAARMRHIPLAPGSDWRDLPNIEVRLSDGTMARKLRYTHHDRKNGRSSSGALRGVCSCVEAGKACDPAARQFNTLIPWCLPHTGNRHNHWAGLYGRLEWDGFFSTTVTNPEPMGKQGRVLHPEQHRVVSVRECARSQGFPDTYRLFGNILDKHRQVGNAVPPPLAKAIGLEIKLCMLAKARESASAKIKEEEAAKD
# Chain of M.SssI (P15840 whole entry): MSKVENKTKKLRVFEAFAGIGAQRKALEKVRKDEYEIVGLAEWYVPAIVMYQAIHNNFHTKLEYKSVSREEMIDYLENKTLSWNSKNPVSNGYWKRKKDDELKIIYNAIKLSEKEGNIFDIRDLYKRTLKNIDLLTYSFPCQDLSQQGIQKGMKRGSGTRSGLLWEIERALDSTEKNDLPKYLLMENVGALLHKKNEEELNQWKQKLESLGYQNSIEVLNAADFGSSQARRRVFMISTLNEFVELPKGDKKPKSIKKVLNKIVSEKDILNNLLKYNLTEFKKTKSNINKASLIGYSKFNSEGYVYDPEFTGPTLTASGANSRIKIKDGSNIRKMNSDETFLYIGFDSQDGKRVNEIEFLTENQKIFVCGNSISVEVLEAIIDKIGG
# Chain of human DNMT3A (DNMT3A-C) (Q9Y6K1 624-912): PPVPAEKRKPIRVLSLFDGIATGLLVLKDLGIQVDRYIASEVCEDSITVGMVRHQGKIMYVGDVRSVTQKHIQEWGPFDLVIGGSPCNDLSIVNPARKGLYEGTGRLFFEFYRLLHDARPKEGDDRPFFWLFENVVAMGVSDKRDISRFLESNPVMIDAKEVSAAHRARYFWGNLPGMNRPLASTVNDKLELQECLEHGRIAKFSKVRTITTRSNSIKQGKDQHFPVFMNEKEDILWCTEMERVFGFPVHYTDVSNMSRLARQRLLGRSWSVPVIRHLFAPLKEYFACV
molecule,measurement,setting,value
"O=C1c2ccccc2OC(c2ccccc2)C1(Cl)[N+](=O)[O-] (stereo not drawn) [Compound 47, 3-chloro-3-nitroflavanone]",Mechanism of inhibition towards SAM,[1],SAM non-competitive inhibitor
same,Mechanism of inhibition towards DNA,[2],uncompetitive behavior
C[S+](C)[O-] [DMSO],Stimulation of DNMT1 activity,[3]; 1 to 10% (v/v) DMSO,< 10%
same,Effect on DNMT1 activity,[3]; 15 to 50% (v/v) DMSO,inhibition
Nc1ncnc2c1ncn2[C@@H]1O[C@H](C[C@@H](N)CC[C@H](N)C(=O)O)[C@@H](O)[C@H]1O [Sinefungin],Mechanism of inhibition towards SAM,[1],SAM-competitive
same,Mechanism of inhibition towards DNA,[2],uncompetitive inhibition
same,IC50,[4],1.8 ± 0.6 µM
same,IC50,[5],45 ± 7 µM
B1,Km,[6],~0.27 µM
